Reference: ChEMBL document CHEMBL1122025, “Catechol O-methyltransferase. 11. Inactivation by 5-hydroxy-3-mercapto-4-methoxybenzoic acid” (1982)

Columns and labels:
[1] = biological target: T1, Catechol O-methyltransferase (Rattus norvegicus) (UniProt P22734); test: Inhibition of Catechol O-methyltransferase from rat liver at time zero with […] of the enzyme after pre-incubation for 30 min (in presence of DTT)
T1 sequence (whole entry): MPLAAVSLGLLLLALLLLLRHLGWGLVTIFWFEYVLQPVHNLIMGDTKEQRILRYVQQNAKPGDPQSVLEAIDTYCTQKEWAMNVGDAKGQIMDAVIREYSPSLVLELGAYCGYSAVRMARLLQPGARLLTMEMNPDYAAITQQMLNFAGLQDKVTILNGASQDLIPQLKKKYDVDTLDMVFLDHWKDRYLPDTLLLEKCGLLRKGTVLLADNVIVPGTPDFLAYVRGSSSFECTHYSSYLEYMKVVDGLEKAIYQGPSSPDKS

[2] = biological target: T1, Catechol O-methyltransferase (Rattus norvegicus); test: Inhibition of Catechol O-methyltransferase from rat liver at time zero with no further inactivation of the enzyme after pre-incubation for 30 min (in absence of DTT)
[3] = biological target: T1, Catechol O-methyltransferase (Rattus norvegicus); test: Inhibition constant against Catechol O-methyltransferase from rat liver in the absence of dithiothreitol (DTT)
[4] = biological target: T1, Catechol O-methyltransferase (Rattus norvegicus); test: Inhibition constant against Catechol O-methyltransferase from rat liver in the presence of 4 mM of dithiothreitol (DTT)
[5] = organism: Rattus norvegicus; test: Effect of dialysis on inhibitory potency when COMT is pre-incubated in the absence of dithiothreitol (DTT) (after dialysis (-DTT)); format: functional
[6] = organism: Rattus norvegicus; test: Effect of dialysis on inhibitory potency when COMT is pre-incubated in the absence of dithiothreitol (DTT) (before dialysis); format: functional
Summary of the method: (§1)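 Rat liver COMT (male Sprague-Dawley, partially purified, DTT-reactivated before use) preincubated 30 min at 37 °C in 0.2 M phosphate buffer pH 7.6 with 1 mM inhibitor, with or without 8.0 mM DTT. Activity was then assayed directly or after dialysis against 0.2 M phosphate pH 7.6 containing 8.0 mM DTT. Result expressed as % activity remaining.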

[7] = organism: Rattus norvegicus; test: Effect of dialysis on inhibitory potency when COMT is pre-incubated with dithiothreitol (+DTT) (after dialysis); format: functional; summary of the method: as §1
[8] = organism: Rattus norvegicus; test: Effect of dialysis on inhibitory potency when COMT is pre-incubated with dithiothreitol (DTT) (before dialysis); format: functional; summary of the method: as §1
[9] = organism: Rattus norvegicus; test: Effect of dialysis on inhibitory potency when COMT is pre-incubated in the absence of dithiothreitol (DTT) (after dialysis(+DTT))

inhibition [1]: 39%
inhibition [2]: 91%
Kii [3]: 30.2 µM
Kis [3]: 59.9 µM
Kii [4]: 743 µM
Kis [4]: 1140 µM
Structure (SMILES): COc1c(O)cc(C(=O)O)cc1S
Activity remaining [5]: 1%
Activity remaining [6]: 7%
Activity remaining [7]: 87%
Activity remaining [8]: 70%
Activity remaining [9]: 76%
